The record followed here is ChEMBL document CHEMBL3243953, “5-Aryl-1,5-dihydro-2H-1,4-benzodiazepin-2-one derivatives as antianxiety agents” (J Med Chem, 1977).

Series [1] deals with Mus musculus. Put plainly: Anticonvulsant activity in po dosed mouse by maximal electroshock test. In kind it is functional. The procedure, abridged:
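Maximal electroshock test in mice after oral dosing, used as a measure of anticonvulsant activity; ED50 (mg/kg) reported.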
(In general: The maximal electroshock test induces tonic seizures with an electrical stimulus.)

Series [2] deals with Mus musculus. Put plainly: Muscle relaxant activity in po dosed mouse assessed as muscle relaxation by rotarod test. In kind it is functional. The procedure, abridged: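 Rotarod performance test in mice after oral dosing, used as a measure of muscle relaxant activity; result expressed as ED50 (mg/kg).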
(In general: In the rotarod test animals must keep their balance on a rotating rod.)

Series [3] deals with Mus musculus. Put plainly: Anticonvulsant activity in po dosed mouse assessed as inhibition of pentylene-tetrazole-induced convulsion. In kind it is functional. The procedure, abridged:
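Antagonism of pentylenetetrazole-induced convulsions in orally dosed mice, used as a measure of tranquilizing activity; ED50 (mg/kg) reported.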

A short description of series [4]: Acute toxicity in po dosed mouse. In kind it is organism-based. Particulars: in vivo. In outline:
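Mice dosed orally; acute toxicity expressed as LD50 (mg/kg), calculated by the Bliss method.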

The structures appear in SMILES notation. Where only a bound is given, the exact number is not on record here.

For `O=C1Nc2ccc([N+](=O)[O-])cc2C(c2ccccc2)=NC1OCCO` (stereo unspecified), the values for the ED50 in the series with Mus musculus [1], with Mus musculus [2] and in the series on Mus musculus [3] were more than 100 mg/kg, more than 100 mg/kg and 9.2 mg/kg, respectively. The LD50 – broadly, the dose at which mortality reaches 50% – in series [4] was more than 1000 mg/kg.

As for `O=C1Nc2ccc(Cl)cc2C(c2ccccc2)=NC1OCCO` (stereo unspecified), the values for the 50% effective dose (ED50) with Mus musculus [1], with Mus musculus [2] and in the series on Mus musculus [3] were more than 100 mg/kg, more than 100 mg/kg and 36 mg/kg, respectively. In addition, the LD50 in series [4] was more than 1000 mg/kg.

Regarding `CC(=O)OC1(c2ccccc2)c2cc([N+](=O)[O-])ccc2NC(=O)CN1[N+](=O)[O-]` (stereo unspecified), the ED50 – broadly, the midpoint of the dose-response relation – in the series with Mus musculus [1] was more than 100 mg/kg; in the series with Mus musculus [2] it was more than 100 mg/kg; with Mus musculus [3] it was 58 mg/kg. In series [4], the LD50 is more than 1000 mg/kg.

On to `CNC1=NC(c2ccccc2)c2cc([N+](=O)[O-])ccc2N(C)C1=O` (stereo unspecified), for which the 50% effective dose (ED50) with Mus musculus [1], with Mus musculus [2] and with Mus musculus [3] was more than 100 mg/kg throughout. For the same compound, the LD50 in series [4] was more than 1000 mg/kg.

Take `COC1(c2ccccc2)N=CC(=O)N(C)c2ccc([N+](=O)[O-])cc21` (stereo unspecified): the ED50 in the series with Mus musculus [1] turned out to be 76 mg/kg; in the series with Mus musculus [2], 5.2 mg/kg; in the series on Mus musculus [3], 0.7 mg/kg. In series [4], the LD50 was found to be 750 mg/kg.

Consider `COC1(c2ccccc2)c2cc(Cl)ccc2N(C)C(=O)CN1[N+](=O)[O-]` (stereo unspecified), for which the ED50 in the series on Mus musculus [1], in the series with Mus musculus [2] and with Mus musculus [3] was more than 100 mg/kg each time. The LD50 in series [4] is more than 1000 mg/kg.

As for `COC1(c2ccccc2)N=CC(=O)Nc2ccc([N+](=O)[O-])cc21` (stereo unspecified), the figures for the median effective dose (ED50) in the series on Mus musculus [1], in the series on Mus musculus [2] and in the series with Mus musculus [3] were more than 100 mg/kg, 19.1 mg/kg and 1.4 mg/kg, respectively. In series [4], this compound came in with a 50% lethal dose (LD50) of more than 1000 mg/kg.

On to `N#CC1N=C(c2ccccc2)c2cc(Cl)ccc2NC1=O` (stereo unspecified), for which the results for the ED50 in the series with Mus musculus [1], with Mus musculus [2] and in the series on Mus musculus [3] were more than 100 mg/kg, more than 100 mg/kg and 14 mg/kg, respectively. Further, the LD50 in series [4] was more than 1000 mg/kg.

In the case of `O=C1Nc2ccc(Cl)cc2C(c2ccccc2)=NC1NO` (stereo unspecified), the ED50 in the series on Mus musculus [1] is more than 100 mg/kg; in the series with Mus musculus [2] it was more than 100 mg/kg; in the series with Mus musculus [3], 32 mg/kg. Also, in series [4], the LD50 is more than 1000 mg/kg.

Turning to `NC1N=C(c2ccccc2)c2cc(Cl)ccc2NC1=O` (stereo unspecified), the values for the ED50 with Mus musculus [1], in the series with Mus musculus [2] and in the series with Mus musculus [3] were more than 100 mg/kg, more than 100 mg/kg and 85 mg/kg, respectively. In series [4], this compound registered an LD50 of more than 1000 mg/kg.

Regarding `N#CC1N=C(c2ccccc2)c2cc([N+](=O)[O-])ccc2NC1=O` (stereo unspecified), the median effective dose (ED50) in the series with Mus musculus [1], with Mus musculus [2] and in the series with Mus musculus [3] was more than 100 mg/kg each time. The compound also displayed an LD50 in series [4] of more than 1000 mg/kg.

Take `COC1(c2ccccc2)c2cc(Cl)ccc2NC(=O)CN1[N+](=O)[O-]` (stereo unspecified): the ED50 in the series on Mus musculus [1], with Mus musculus [2] and in the series on Mus musculus [3] was more than 100 mg/kg throughout. The compound further gave an LD50 in series [4] of more than 1000 mg/kg.

Regarding `O=C1Nc2ccc([N+](=O)[O-])cc2C(c2ccccc2)=NC1OCCCl` (stereo unspecified), the ED50 was more than 100 mg/kg in the series on Mus musculus [1], more than 100 mg/kg with Mus musculus [2] and 9.2 mg/kg in the series on Mus musculus [3]. The compound also showed an LD50 in series [4] of more than 1000 mg/kg.

As for `COC1(c2ccccc2)N=CC(=O)N(C)c2ccc(Cl)cc21` (stereo unspecified), the ED50 worked out at 53 mg/kg in the series with Mus musculus [1], 27.5 mg/kg with Mus musculus [2] and 0.7 mg/kg in the series with Mus musculus [3]. This compound came in with an LD50 in series [4] of more than 1000 mg/kg.

Take `CN1C(=O)CN=C(c2ccccc2)c2cc(Cl)ccc21` [DIAZEPAM]: the ED50 with Mus musculus [1] was 62.2 mg/kg; in the series with Mus musculus [2], 14.4 mg/kg; in the series with Mus musculus [3] it was 1.2 mg/kg.

Turning to `COC1(c2ccccc2)N=CC(=O)Nc2ccc(Cl)cc21` (stereo unspecified), the ED50 with Mus musculus [1] is more than 100 mg/kg; in the series on Mus musculus [2], 28.1 mg/kg; in the series on Mus musculus [3] it was 1.6 mg/kg. In addition, in series [4], the LD50 was more than 1000 mg/kg.

`O=C1Nc2ccc(Cl)cc2C(c2ccccc2)=NC1OCCCl` (stereo unspecified): the values for the ED50 in the series with Mus musculus [1], in the series on Mus musculus [2] and in the series on Mus musculus [3] were more than 100 mg/kg, more than 100 mg/kg and 13 mg/kg, respectively. This compound also displayed an LD50 in series [4] of more than 1000 mg/kg.

As for `COC1(c2ccccc2)c2cc([N+](=O)[O-])ccc2NC(=O)CN1[N+](=O)[O-]` (stereo unspecified), the results for the ED50 with Mus musculus [1], in the series with Mus musculus [2] and with Mus musculus [3] were more than 100 mg/kg, more than 100 mg/kg and 13 mg/kg, respectively. The LD50 in series [4] is more than 1000 mg/kg.
